Test results taken from publication PMC9508631 (Saudi Pharmaceutical Journal : SPJ, 2022).

How the values were obtained:
[1] = test system: PDE5; conditions: ref Bischoff, 2004; cited from earlier work
[2] = Stability of TAD in rat plasma under storage and processing conditions; type: in vitro ADME; conditions: for Processed sample stability, RE% / Processed sample stability, calculated conc. (Mean ± SD): autosampler, room temperature 24 h; for Freeze–thaw stability, RE% / Freeze–thaw stability, calculated conc. (Mean ± SD): three freeze–thaw cycles; for Long term stability, RE% / Long term stability, calculated conc. (Mean ± SD): −30 °C for 30 days
How it was run: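 Test compound spiked into blank rat plasma as QC samples at 0.5, 10 and 100 ng mL−1. Conditions: bench-top thaw at room temperature for 6 h (triplicates); −30 °C for 30 days; three freeze–thaw cycles (24 h at −30 °C, ambient thaw); processed samples held in the autosampler at room temperature for 24 h. Quantified by FPSE-UPLC-ESI-MS/MS, with peak areas compared against freshly prepared QCs; acceptance RE <15%.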

[3] = actual conc. 0.5 ng mL^-1, room temperature 6 h

| Structure (SMILES) | Selectivity for PDE5 [1] [times] | Processed sample stability, RE% ([2]; actual conc. 0.5 ng mL^-1) [%] | Processed sample stability, calculated conc. (Mean ± SD) ([2]; actual conc. 0.5 ng mL^-1) [ng/mL] | Benchtop stability, RE% [2, 3] [%] | Benchtop stability, calculated conc. (Mean ± SD) [2, 3] [ng/mL] | Freeze–thaw stability, RE% ([2]; actual conc. 0.5 ng mL^-1) [%] | Freeze–thaw stability, calculated conc. (Mean ± SD) ([2]; actual conc. 0.5 ng mL^-1) [ng/mL] | Long term stability, RE% ([2]; actual conc. 0.5 ng mL^-1) [%] | Long term stability, calculated conc. (Mean ± SD) ([2]; actual conc. 0.5 ng mL^-1) [ng/mL] | Processed sample stability, RE% ([2]; actual conc. 10 ng mL^-1) [%] | Processed sample stability, calculated conc. (Mean ± SD) ([2]; actual conc. 10 ng mL^-1) [ng/mL] | Benchtop stability, calculated conc. (Mean ± SD) ([2]; actual conc. 10 ng mL^-1, room temperature 6 h) [ng/mL] | Freeze–thaw stability, calculated conc. (Mean ± SD) ([2]; actual conc. 10 ng mL^-1) [ng/mL] | Long term stability, RE% ([2]; actual conc. 10 ng mL^-1) [%] | Long term stability, calculated conc. (Mean ± SD) ([2]; actual conc. 10 ng mL^-1) [ng/mL] | Processed sample stability, calculated conc. (Mean ± SD) ([2]; actual conc. 100 ng mL^-1) [ng/mL] | Benchtop stability, calculated conc. (Mean ± SD) ([2]; actual conc. 100 ng mL^-1, room temperature 6 h) [ng/mL] | Freeze–thaw stability, RE% ([2]; actual conc. 100 ng mL^-1) [%] | Freeze–thaw stability, calculated conc. (Mean ± SD) ([2]; actual conc. 100 ng mL^-1) [ng/mL] | Stability in rat plasma under the storage and processing situations ([2]; all four stability tests, RE% and RSD% within 15%) |
| --- | --- | --- | --- | --- | --- | --- | --- | --- | --- | --- | --- | --- | --- | --- | --- | --- | --- | --- | --- | --- |
| CCCc1nn(C)c2c(=O)[nH]c(-c3cc(S(=O)(=O)N4CCN(C)CC4)ccc3OCC)nc12 [SLD, sildenafil] | 41 | – | – | – | – | – | – | – | – | – | – | – | – | – | – | – | – | – | – | – |
| CN1CC(=O)N2[C@H](c3ccc4c(c3)OCO4)c3[nH]c4ccccc4c3C[C@@H]2C1=O [TAD, Tadalafil] | 1000 | −2.0 | 0.490 ± 0.011 | −1.60 | 0.492 ± 0.012 | −3.8 | 0.481 ± 0.022 | −2.60 | 0.487 ± 0.018 | 0.50 | 10.05 ± 0.195 | 9.98 ± 0.251 | 9.85 ± 0.263 | 1.10 | 10.11 ± 0.219 | 99.48 ± 1.824 | 99.90 ± 1.850 | 0.22 | 100.22 ± 2.054 | stable |
